Screening results: PubChem BioAssay, several laboratories
The list is not random: actives were taken first. Their share in the collection is about 1.8%.
NSD2 inh – NSD2 histone methyltransferase inhibitors, primary screen, biochemical, AlphaScreen, single concentration, set 2 | inhibition, % at 12.5 µM | NSD2 peptide methylation, 120 min | 310,000 tested, 0.54% active | AID 743445, 2014 | Histone-lysine N-methyltransferase NSD2 (Homo sapiens), O96028; in the data active means inhibition above about 50%
LEDGF integ inh – blockers of LEDGF/p75-dependent integrase strand transfer – biochemical, TR-FRET, high throughput, primary screen | TR-FRET IN-LEDGF/p75 DNA integration, Eu/Cy5 | inhibition, % at 3.7 µM | 370,000 tested, 0.64% active | AID 743269, 2014;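 active means inhibition above the screen-wide mean plus 3 SD, cut at about 13% in these data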;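 further: signal is the Cy5 over europium emission ratio at 671 and 618 nm; 0% = plate median of compound wells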
UHRF1 MBD2 ctr – UHRF1 methylated DNA binding inhibitors, primary screen, counter-screen for MBD2 inhibitor project, biochemical, TR-FRET, human UHRF1, single concentration; UHRF1 binding to methylated oligo; 370,000 tested, 0.75% active; AID 687016, 2013; inhibition, % at 4.4 µM; E3 ubiquitin-protein ligase UHRF1 (Homo sapiens), Q96T88; in the data active means inhibition above about 21%;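 further: UHRF1 SRA domain binding a hemimethylated CpG hairpin DNA probe; 0% = median of test compound wells and 100% = reference inhibitor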
MBD2 DNA inh – inhibitors of MBD2 binding to methylated DNA, primary screen, biochemical, TR-FRET, DNA-binding domain, human; 370,000 tested, 0.31% active; inhibition, % at 4.4 µM; Methyl-CpG-binding domain protein 2 (Homo sapiens), Q9UBB5; MBD2 binding to methylated oligonucleotide; AID 686964, 2013; in the data active means inhibition above about 13%
TDP2 absorb – human TDP2 enzyme inhibitors, primary screen, biochemical, epi absorbance, recombinant enzyme. Tyrosyl-DNA phosphodiesterase 2 (Homo sapiens), O95551. T5PNP hydrolysis, p-nitrophenol absorbance 415 nm. AID 720702, 2013. inhibition, % at 12.8 µM. 370,000 tested, 0.34% active;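 active means inhibition above the mean of all tested compounds plus 3 SD, set per campaign, cut at about 25% in these data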;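 further: 0% = DMSO with enzyme and 100% = buffer with substrate but no TDP2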
Target sequence (O95551 whole entry, looked up): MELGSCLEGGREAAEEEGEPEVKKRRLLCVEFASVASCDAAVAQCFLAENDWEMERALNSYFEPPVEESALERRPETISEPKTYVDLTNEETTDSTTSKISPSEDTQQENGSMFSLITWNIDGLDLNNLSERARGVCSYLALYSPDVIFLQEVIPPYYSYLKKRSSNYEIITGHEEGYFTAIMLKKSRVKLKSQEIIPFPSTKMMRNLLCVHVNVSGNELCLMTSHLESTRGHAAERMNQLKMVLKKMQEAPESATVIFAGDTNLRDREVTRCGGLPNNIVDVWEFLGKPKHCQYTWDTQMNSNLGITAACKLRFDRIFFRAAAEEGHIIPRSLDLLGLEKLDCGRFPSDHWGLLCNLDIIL
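Test system: human TDP2 enzyme; Input: 120 nM TDP2 per well; Buffer or medium: Mg2+-containing Tris-HCl buffer, pH 7.5; Reagent: 5 mM T5PNP; Dosing: 12.8 µM single point, 1% DMSO; Incubation: reaction 2 h, 37 °C; Detection: p-Nitrophenol epi absorbance; Read-out: % inhibition relative to enzyme-containing and enzyme-free wells; Replicates: single well per compound.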
CASP6 VEID inh – human caspase-6 inhibitors, primary screen, biochemical, VEID-R110 fluorescence, single point, set 2; P55212; purified caspase-6, Z-VEID-R110 cleavage fluorescence; inhibition, % at 12.5 µM; 350,000 tested, 0.53% active; AID 686996, 2013;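 active means mean inhibition across replicates at least about 35%, with every replicate also reaching that limit, limit read from the data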;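 further: 0% = median of neutral control wells and 100% = no fluorescence left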
An asterisk follows results filed as active; / = not tested or not shown.

SMILES	NSD2 inh	LEDGF integ inh	UHRF1 MBD2 ctr	MBD2 DNA inh	TDP2 absorb	CASP6 VEID inh
COc1ccc(NC(=O)N(C)C[C@H]2Oc3c(cccc3N(C)C)C(=O)N([C@@H](C)CO)C[C@@H]2C)cc1	/	/	/	/	/	1.5
CCc1cc(-c2nnn(CCC3COCCO3)c2CC)cc(CC)c1-c1cn(Cc2ccc3ccccc3c2)nn1 (centres undefined)	/	-3.4	65.4*	-1.0	-10.1	-2.7
Cc1ccc(C(=O)OCC(=O)NC(C)c2ccccc2)s1 (centres undefined)	47.6	3.5	-5.2	1.5	2.9	0.7
CS(=O)(=O)NCCCNc1ccc(Cl)cc1[N+](=O)[O-]	7.9	0.9	-20.3	-27.3	4.2	/
COc1ccccc1OCC(=O)Nc1cc(S(=O)(=O)N2CCCCC2)ccc1N1CCCCC1	2.8	-2.2	27.2*	10.4	3.3	-2.0
C/C(=N\NC(=O)c1ccccc1O)C1CC1	-2.8	1.3	-2.2	-1.8	-1.9	41.9*
CC(C)CNS(=O)(=O)c1ccc(OCC(=O)NCc2ccco2)cc1	-0.3	-2.1	-1.3	0.3	2.5	/
COC(=O)C(=O)C1CCc2c(Cl)cc(OC)c(OC)c2C1=O (centres undefined)	/	3.7	2.7	-4.2	3.6	78.5*
CCCC#Cc1cnc2c(c1)C(=O)N([C@@H](C)CO)C[C@@H](C)[C@H](CN(C)C(=O)Nc1ccccc1F)O2	/	/	/	/	/	4.4
Cc1ccc(C)c(SCC(=O)OCC(=O)c2ccco2)c1	1.7	3.8	11.6	4.3	2.5	53.9*
COc1cc(C(C)=O)ccc1OCc1cn(CC(=O)c2ccc(O)cc2)nn1	/	7.8	21.2*	7.3	-1.4	12.0
COc1cc(-c2nnc(COC(=O)c3ccc([N+](=O)[O-])o3)o2)cc(OC)c1OC	2.2	1.1	-1.9	0.5	-0.8	57.6*
COc1ccc(-c2cnc3c(c2)C(=O)N([C@H](C)CO)C[C@H](C)[C@H](CN(C)S(=O)(=O)c2ccc(C#N)cc2)O3)cc1	/	/	/	/	/	-0.1
C[C@@H]1CCCCO[C@@H](CN(C)C(=O)Nc2ccc(C(F)(F)F)cc2)[C@H](C)CN([C@@H](C)CO)C(=O)c2cc(NC(=O)NC3CCCCC3)ccc2O1	/	/	/	/	/	-1.5
COc1ccc(NC(=O)N2CCCCN3[C@H](CO)[C@@H](c4ccc(C5=CCCC5)cc4)[C@@H]3C2)cc1	/	/	/	/	/	-2.0
COc1ccc(NC(=O)CN2CCC(C(=O)c3ccc(C)cc3)CC2)c(OC)c1	-1.2	-0.8	0.2	1.9	13.8	-2.4
COc1ccc(/C=N/NC(=O)c2ccccc2O)cc1CN1CCOCC1	1.4	-6.2	0.8	1.1	12.6	41.9*
Cc1ccc(N2C(=O)c3ccccc3C2Nc2ccc(S(=O)(=O)N3CCOCC3)cc2)nc1 (centres undefined)	/	-0.6	2.0	4.1	-6.4	1.3
C=CCNCCCCOc1ccc(Br)cc1C	65.8*	0.9	-2.3	2.0	3.1	/
Cc1ccc(S(=O)(=O)N(CC(=O)O)Cc2ccco2)cc1	9.2	0.8	7.3	0.7	8.0	62.5*
CO[C@@H]1CN(C)C(=O)c2ccc(NC(=O)C3CCOCC3)cc2OC[C@H](C)N(C(C)=O)C[C@@H]1C	/	/	/	/	/	-2.1
O=C(N/N=C/c1oc(O)c2ccccc12)c1ccccc1O	1.1	0.2	-1.9	2.7	6.8	36.9*
O=C(N/N=C/c1ccc[nH]1)c1ccccc1O	3.0	0.1	1.2	1.2	-8.6	59.9*
C[C@@H]1CN([C@H](C)CO)S(=O)(=O)c2ccc(C#CC3CC3)cc2O[C@H]1CN(C)Cc1ccncc1	/	/	/	/	/	0.6
O=C(Cc1ccccn1)NCC[C@H]1CC[C@H](NC(=O)c2ccccc2F)[C@@H](CO)O1	/	/	/	/	/	-0.4
